# Laboratory results taken from ChEMBL document CHEMBL2040844, “Anthranilic acid-based diamides derivatives incorporating aryl-isoxazoline pharmacophore as potential anticancer agents: design, synthesis and biological evaluation” (Eur J Med Chem, 2012).
# Tests used:
# MCF7 [1] = assay: Cytotoxicity against human MCF7 cells after 72 hrs by MTT assay; format: functional, cell-based; details: MCF7, 72 h
# Outline: (§1)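 MTT assay. Cells were seeded at 2 × 10⁴ per well, grown to subconfluence, then exposed to serial dilutions of compound in test medium for 72 h at 37 °C in humidified 5% CO₂. MTT was added for 4 h, formazan was dissolved in DMSO, and absorbance was read at 570 nm. IC50 values were derived from dose-response. Triplicate wells, three independent experiments; 5-FU served as positive control.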
# BGC-823 [2] = assay: Cytotoxicity against human BGC823 cells after 72 hrs by MTT assay; format: functional, cell-based; details: for IC50: BGC-823, 72 h; outline: as §1
# NCI-H460 [3] = assay: Cytotoxicity against human NCI-H460 cells after 72 hrs by MTT assay; format: functional, cell-based; details: NCI-H460, 72 h; outline: as §1
# HepG2 [4] = assay: Cytotoxicity against human HepG2 cells after 72 hrs by MTT assay; format: functional, cell-based; details: for IC50: HepG2, 72 h; outline: as §1
# SGC-7901 [5] = assay: Growth inhibition of human SGC7901 cells at 40 ug/ml after 72 hrs by MTT assay; format: functional; details: SGC-7901, 72 h, read-out: GI
# Outline: (§2)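 Single-concentration screen at 40 µg/mL, reported as % cell growth inhibition. Cells were seeded at 2 × 10⁴ per well, grown to subconfluence, then treated for 72 h at 37 °C in humidified 5% CO₂. MTT was added for 4 h, formazan was dissolved in DMSO, and absorbance was read at 570 nm. Triplicate wells, three independent experiments; 5-FU served as positive control.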
# BGC-823 [6] = assay: Growth inhibition of human BGC823 cells at 40 ug/ml after 72 hrs by MTT assay; format: functional; details: BGC-823, 72 h, read-out: GI; outline: as §2
# NCI-H460 [7] = assay: Growth inhibition of human NCI-H460 cells at 40 ug/ml after 72 hrs by MTT assay; format: functional; details: NCI-H460, 72 h, read-out: GI; outline: as §2
# HepG2 [8] = assay: Growth inhibition of human HepG2 cells at 40 ug/ml after 72 hrs by MTT assay; format: functional; details: HepG2, 72 h, read-out: GI; outline: as §2
# SGC-7901 [9] = assay: Cytotoxicity against human SGC7901 cells after 72 hrs by MTT assay; format: functional, cell-based; details: SGC-7901, 72 h; outline: as §1
# MCF7 [10] = assay: Growth inhibition of human MCF7 cells at 40 ug/ml after 72 hrs by MTT assay; format: functional; details: MCF7, 72 h, read-out: GI; outline: as §2
SMILES,IC50 (MCF7 [1]),Activity (BGC-823 [2]),IC50 (BGC-823 [2]),IC50 (NCI-H460 [3]),Activity (HepG2 [4]),IC50 (HepG2 [4]),inhibition of growth at 40 µg/mL (SGC-7901 [5]),inhibition of growth at 40 µg/mL (BGC-823 [6]),inhibition of growth at 40 µg/mL (NCI-H460 [7]),inhibition of growth at 40 µg/mL (HepG2 [8]),IC50 (SGC-7901 [9]),inhibition of growth at 40 µg/mL (MCF7 [10])
COc1cc(C2=NOC(C(=O)Nc3c(C)cc(Cl)cc3C(=O)NC3CCCCC3)C2)cc(OC)c1OC (centres undefined),22.4 µM,Dose-dependent effect,23.3 µM,24.7 µM,Dose-dependent effect,34.8 µM,60.2%,69.7%,74%,64%,36.8 µM,62.7%
Cc1cc(Cl)cc(C(=O)NC2CCCCC2)c1NC(=O)C1CC(c2ccc(F)cc2)=NO1 (centres undefined),,,,,,,15.6%,34.3%,33.3%,10%,,24.8%
CCN(CC)C(=O)c1cc(Cl)cc(C)c1NC(=O)C1CC(c2ccc(Cl)cc2)=NO1 (centres undefined),34.5 µM,Dose-dependent effect,36.5 µM,37.5 µM,Dose-dependent effect,37.7 µM,76.3%,59.6%,63.5%,59.2%,37.4 µM,62.1%
Cc1cc(Cl)cc2c(=O)oc(C3CC(c4ccc(Cl)cc4)=NO3)nc12 (centres undefined),68.7 µM,,54.4 µM,41.9 µM,,43.6 µM,35.6%,31.5%,58.1%,52.4%,68.8 µM,37.7%
CNC(=O)c1ccccc1NC(=O)C1CC(c2ccc(Cl)cc2)=NO1 (centres undefined),,,,,,,7.8%,13.3%,5.7%,50.6%,,16.5%
COc1cc(C2=NOC(C(=O)Nc3ccccc3C(=O)NC(C)C)C2)cc(OC)c1OC (centres undefined),,,,,,,0%,0%,0%,11.7%,,0%
CNC(=O)c1ccccc1NC(=O)C1CC(c2cc(OC)c(OC)c(OC)c2)=NO1 (centres undefined),,,,,,,12%,20.8%,0%,31.4%,,9.1%
COc1cc(C2=NOC(C(=O)Nc3c(C)cc(Cl)cc3C(=O)NC(C)C)C2)cc(OC)c1OC (centres undefined),,,,,,,0%,11.7%,0.5%,12.9%,,9.1%
CNC(=O)c1ccccc1NC(=O)C1CC(c2ccc(F)cc2)=NO1 (centres undefined),,,,,,,0%,21.4%,0%,9.1%,,0%
Cc1cc(Cl)cc(C(=O)NC2CCCCC2)c1NC(=O)C1CC(c2ccc(Cl)cc2)=NO1 (centres undefined),,,,,,,3.1%,18.3%,15.1%,15.6%,,9.6%
CC(C)NC(=O)c1ccccc1NC(=O)C1CC(c2ccc(Cl)cc2)=NO1 (centres undefined),,,,,,,13.6%,14.6%,0%,5.5%,,0%
CCN(CC)C(=O)c1cc(Cl)cc(C)c1NC(=O)C1CC(c2cc(OC)c(OC)c(OC)c2)=NO1 (centres undefined),,,,,,,28.3%,27.8%,0%,28.6%,,23.5%
CCCNC(=O)c1cc(Cl)cc(C)c1NC(=O)C1CC(c2ccc(Cl)cc2)=NO1 (centres undefined),,,,,,,14.7%,24.5%,13.6%,16.7%,,22.2%
